{"source": "ChEMBL document CHEMBL4334447", "about": "“Discovery of 4-Aminoquinoline-3-carboxamide Derivatives as Potent Reversible Bruton's Tyrosine Kinase Inhibitors for the Treatment of Rheumatoid Arthritis” (J Med Chem, 2019)", "assay": "Toxicity in complete freund's adjuvant-induced DBA/1 mouse arthritis model assessed as effect on appetite at 0.2 mg/kg, po qd administered starting from 29 day post-CFA challenge and measured on day 29, 33, 36, 40 and 43", "assay_type": "organism-based", "settings": "in vivo, 696 h", "method_in_brief": "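CIA in male DBA/1 mice: intradermal bovine type II collagen in CFA on day 0, collagen II in IFA boost on day 20. Randomized on day 29 and given oral doses once daily (n=6 per group) alongside vehicle and naive groups. Body weights recorded over the study days.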", "data": [{"smiles": "C[C@@H]1C[C@H]2[C@@H]3CCC4=CC(=O)C=C[C@]4(C)[C@@]3(F)[C@@H](O)C[C@]2(C)[C@@]1(O)C(=O)CO", "note": "[DEXAMETHASONE]", "values": [{"measurement": "Activity", "result": "Toxic"}]}]}
